42 molecules from ChEMBL document CHEMBL1125533, “Novel 1-(pyridylphenyl)-1-phenyl-2-imidazolylethanols with topical antiinflammatory activity” (J Med Chem, 1992) can be followed below.

Series [1] concerns Mus musculus. In words: In vivo inhibitory activity in a phorbol myristyl acetate (PMA) ear edema model at a dose of 100 ug/ear. In kind it is functional. In short, it runs like this: (§1)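 Mouse ear edema, topical: inflammation induced by PMA, A23187 or arachidonic acid on one ear, with the unchallenged ear as control. Mice were killed by cervical dislocation at set times after challenge, and 6 mm punches were weighed. Edema = challenged minus unchallenged punch weight. Percent inhibition = [(C−T)/C]×100 at 100 μg/ear. Duplicate separate experiments, 10 animals per group. Student's t test.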

The nature of series [2]: Partition coefficient (logP). In kind it is physicochemical. To be noted: octanol/water. The method in brief: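 log P estimated from reversed-phase HPLC retention time. Calibration curve built from shake-flask octanol/water log P values of eight pyridines. Log RT vs log P was linear.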
A further series has as its target T1, Cyclooxygenase (Bos taurus, UniProt O62664+O62698).
T1 sequence (O62664 whole entry): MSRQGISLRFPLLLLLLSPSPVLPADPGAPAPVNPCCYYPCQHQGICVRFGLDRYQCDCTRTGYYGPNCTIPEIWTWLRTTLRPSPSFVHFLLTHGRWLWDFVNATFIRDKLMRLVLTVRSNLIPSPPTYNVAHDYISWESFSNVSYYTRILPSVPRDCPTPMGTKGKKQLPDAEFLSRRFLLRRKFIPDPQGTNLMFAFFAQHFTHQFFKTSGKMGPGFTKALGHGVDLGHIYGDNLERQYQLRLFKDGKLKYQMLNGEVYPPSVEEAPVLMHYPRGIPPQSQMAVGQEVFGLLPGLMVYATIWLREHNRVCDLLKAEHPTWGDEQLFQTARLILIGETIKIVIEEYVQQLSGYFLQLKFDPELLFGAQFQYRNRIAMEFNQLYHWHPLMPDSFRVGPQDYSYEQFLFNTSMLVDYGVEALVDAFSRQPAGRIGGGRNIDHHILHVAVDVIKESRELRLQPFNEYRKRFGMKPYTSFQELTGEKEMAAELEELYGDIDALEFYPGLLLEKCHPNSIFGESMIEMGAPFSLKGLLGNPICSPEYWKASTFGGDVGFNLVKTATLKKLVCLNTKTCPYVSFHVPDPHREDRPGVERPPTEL
T1 sequence (O62698 whole entry): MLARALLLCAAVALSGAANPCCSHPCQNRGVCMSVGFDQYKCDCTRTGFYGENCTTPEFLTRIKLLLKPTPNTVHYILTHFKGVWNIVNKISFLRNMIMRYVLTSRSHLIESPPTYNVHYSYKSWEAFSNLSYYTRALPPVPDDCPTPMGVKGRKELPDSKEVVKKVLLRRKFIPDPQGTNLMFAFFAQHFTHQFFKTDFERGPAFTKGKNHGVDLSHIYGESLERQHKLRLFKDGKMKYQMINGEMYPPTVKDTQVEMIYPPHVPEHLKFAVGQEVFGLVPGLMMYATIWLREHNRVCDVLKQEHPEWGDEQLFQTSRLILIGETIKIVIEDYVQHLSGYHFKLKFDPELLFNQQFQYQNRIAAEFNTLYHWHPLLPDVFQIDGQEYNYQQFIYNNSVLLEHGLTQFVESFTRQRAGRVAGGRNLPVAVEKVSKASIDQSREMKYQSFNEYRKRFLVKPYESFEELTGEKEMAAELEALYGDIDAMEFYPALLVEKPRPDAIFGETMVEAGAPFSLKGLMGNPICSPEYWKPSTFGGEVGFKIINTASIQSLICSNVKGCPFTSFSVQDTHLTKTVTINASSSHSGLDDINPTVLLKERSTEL
Nature of the series: Inhibitory activity against Prostaglandin G/H synthase (bovine seminal vesicles). In kind it is protein assay.

Series [3] has as its target T2, Polyunsaturated fatty acid 5-lipoxygenase (Rattus norvegicus, UniProt P12527).
T2 sequence (P12527 whole entry): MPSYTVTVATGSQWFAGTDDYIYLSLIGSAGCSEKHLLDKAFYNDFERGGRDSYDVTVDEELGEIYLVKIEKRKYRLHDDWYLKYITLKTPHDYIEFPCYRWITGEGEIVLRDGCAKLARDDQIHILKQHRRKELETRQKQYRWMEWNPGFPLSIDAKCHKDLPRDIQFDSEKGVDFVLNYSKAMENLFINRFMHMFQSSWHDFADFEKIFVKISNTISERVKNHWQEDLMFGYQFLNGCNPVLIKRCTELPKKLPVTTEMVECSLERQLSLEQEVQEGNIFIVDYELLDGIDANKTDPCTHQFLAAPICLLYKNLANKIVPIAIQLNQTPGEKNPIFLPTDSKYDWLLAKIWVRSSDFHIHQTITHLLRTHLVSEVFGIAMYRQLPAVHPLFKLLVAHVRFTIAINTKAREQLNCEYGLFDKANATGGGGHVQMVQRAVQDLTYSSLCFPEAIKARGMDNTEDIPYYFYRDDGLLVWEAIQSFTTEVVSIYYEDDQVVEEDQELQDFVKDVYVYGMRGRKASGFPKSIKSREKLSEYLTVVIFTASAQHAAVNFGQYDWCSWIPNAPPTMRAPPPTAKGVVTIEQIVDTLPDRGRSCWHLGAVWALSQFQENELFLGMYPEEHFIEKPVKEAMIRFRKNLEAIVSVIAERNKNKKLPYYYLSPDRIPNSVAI
Nature of the series: Inhibitory activity against 5-lipoxygenase of RBL-1 cell line. In kind it is cell-based.

Series [4] relates to Mus musculus. Nature of the series: In vivo inhibitory activity against A-23187 ear edema at a dose of 100 ug/ear. In kind it is functional. In short, it runs like this:
as §1

The subject of series [5] is Mus musculus. Nature of the series: In vivo inhibitory activity against arachidonic acid(AA) ear edema at a dose of 100 ug/ear. The format is functional. The method in brief:
as §1

In series [6] the test system is Mus musculus. In words: In vivo inhibitory activity against phorbol myristyl acetate (PMA) ear edema at a dose of 100 ug/ear. The format is functional. In short, it runs like this: as §1

Consider `OC(CN1CCCC1)(c1ccc(F)cc1)c1ccc(-c2ccncc2)cc1` (stereo unspecified), for which the Inhibition (usually the percentage by which the read-out fell short of the control) with Mus musculus [1] is 24%. In series [2], the logP (as a rule, a log measure of how a compound divides between an organic and an aqueous phase) was determined as 3.84.
The matching figures for `CN(C)c1ccc(C(O)(Cn2ccnc2)c2ccc(-c3ccncc3)cc2)cc1` (stereo unspecified): 34% and 3.29.
In the same order, the values of `OC(Cn1ccnc1)(c1ccc(F)cc1)c1ccc(-c2ccccn2)cc1` (stereo unspecified) are 63% and 3.58.
The matching figures for `OC(Cn1ccnc1)(c1ccc(-c2ccncc2)cc1)c1ccc(C(F)(F)F)cc1` (stereo unspecified): 58% and 3.11.
`Oc1ccc(C(O)(Cn2ccnc2)c2ccc(-c3ccncc3)cc2)cc1` (stereo unspecified) returned an Inhibition in the series on Mus musculus [1] of 37%. In series [2], this molecule registered a logP of 2.49.
Regarding `OC(Cn1ccnc1)(c1ccc(F)cc1)c1ccccc1-c1cccnc1` (stereo unspecified), in the series on Mus musculus [1], the Inhibition was 62%. The molecule further came in with a logP in series [2] of 3.26.
In the same order, the values of `OC(Cn1cncn1)(c1ccc(F)cc1)c1ccc(-c2ccncc2)cc1` (stereo unspecified) are 53% and 1.67.
In the same order, the values of `OC(Cn1ccnc1)(c1cccc(Br)c1)c1ccc(F)cc1F` (stereo unspecified) are 42% and 3.6.
`OC(Cn1cccn1)(c1ccc(F)cc1)c1ccc(-c2ccncc2)cc1` (stereo unspecified) returned an Inhibition in the series on Mus musculus [1] of 28%. Moreover, in series [2], the logP turned out to be 2.14.
The matching figures for `OC(Cn1ccnc1)(c1ccc(Br)cc1)c1ccc(F)cc1F` (stereo unspecified): 22% and 3.44.
In the same order, the values of `OC(Cn1ccnc1)(c1ccc(Cl)cc1)c1ccc(-c2ccncc2)cc1` (stereo unspecified) are 58% and 3.27.
For `OCc1ccc(C(O)(Cn2ccnc2)c2ccc(-c3ccncc3)cc2)cc1` (stereo unspecified), the Inhibition in the series on Mus musculus [1] turned out to be 24%. Also, the lipophilicity (logP) in series [2] worked out at 2.4.
In the series with Mus musculus [1], `OC(Cn1ccnc1)(c1ccc(-c2ccccn2)cc1)c1ccc(F)cc1F` (stereo unspecified) registered an Inhibition of 51%. The same molecule returned a logP in series [2] of 3.65.
For `COc1c(OC)c(OC(C)=O)c2cc(Cl)ccc2c1OC(C)=O` [LONAPALENE], the Inhibition with Mus musculus [1] is given as 15%. The IC50 (in general, the concentration needed to halve the response being measured) against Cyclooxygenase is more than 750 µM; in series [3], 0.74 µM. For the same molecule, the ED50 came to 32 ug ear-1 with Mus musculus [4] and 103 ug ear-1 in the series on Mus musculus [5].
In the series with Mus musculus [1], `COc1ccc2c(c1)c(CC(=O)O)c(C)n2C(=O)c1ccc(Cl)cc1` [INDOMETHACIN] showed an Inhibition of 10%. The IC50 in series [3] was more than 25 µM. The ED50 in the series on Mus musculus [4] is 254 ug ear-1; with Mus musculus [5], 902 ug ear-1.
Turning to `OC(Cn1cnc2ccccc21)(c1ccc(F)cc1)c1ccc(-c2ccncc2)cc1` (stereo unspecified), the Inhibition with Mus musculus [1] is on record as 40%. In series [2], this molecule gave a logP of 2.06.
`OC(Cn1ccnc1)(c1ccc(F)cc1)c1ccccc1-c1ccncc1` (stereo unspecified) had an Inhibition in the series with Mus musculus [1] of 86%. In series [2], this molecule showed a logP of 2.51.
In the same order, the values of `OC(Cn1ccnc1)(c1ccc(-c2cccnc2)cc1)c1ccc(F)cc1F` (stereo unspecified) are 52% and 3.31.
The matching figures for `OC(Cn1ccnc1)(c1ccc(-c2ccncc2)cc1)c1ccccc1Cl` (stereo unspecified): 41% and 3.37.
Turning to `Oc1c(Cc2ccccc2)ccc2ccccc12`, the ED50 in the series with Mus musculus [6] worked out at 764 ug ear-1; in the series on Mus musculus [4], 5 ug ear-1; with Mus musculus [5], 7 ug ear-1. Moreover, the IC50 at Cyclooxygenase is more than 750 µM.
For the molecule `OC(CN1CCOCC1)(c1ccc(F)cc1)c1ccc(-c2ccncc2)cc1` (stereo unspecified), the Inhibition with Mus musculus [1] was 41%. In addition, the logP in series [2] worked out at 2.82.
In the same order, the values of `O=Cc1ccc(C(O)(Cn2ccnc2)c2ccc(-c3ccncc3)cc2)cc1` (stereo unspecified) are 67% and 2.38.
`OC(Cn1ccnc1)(c1ccccc1)c1ccc(Br)cc1` (stereo unspecified) displayed an Inhibition in the series with Mus musculus [1] of 37%. The molecule also gave a log partition coefficient (logP) in series [2] of 3.35.
The matching figures for `OC(Cn1ccnc1)(c1ccc(Br)cc1)c1ccccc1Cl` (stereo unspecified): 26% and 3.87.
The matching figures for `COc1ccc(C(O)(Cn2ccnc2)c2ccc(Br)cc2)cc1` (stereo unspecified): 31% and 4.02.
In the same order, the values of `OC(Cn1cccc1)(c1ccc(F)cc1)c1ccc(-c2ccncc2)cc1` (stereo unspecified) are 58% and 2.35.
In the case of `COc1ccc(C(O)(Cn2ccnc2)c2ccc(-c3ccncc3)cc2)cc1` (stereo unspecified), in the series with Mus musculus [1], the Inhibition was 74%. Further, in series [2], the logP was 3.55.
The matching figures for `CC(=O)c1ccc(C(O)(Cn2ccnc2)c2ccc(-c3ccncc3)cc2)cc1` (stereo unspecified): 78% and 2.41.
The matching figures for `OC(Cn1ccnc1)(c1ccc(F)cc1)c1cccc(-c2ccncc2)c1` (stereo unspecified): 74% and 2.91.
The matching figures for `OC(Cn1ccnc1)(c1ccc(F)cc1)c1cccc(Br)c1` (stereo unspecified): 38% and 3.3.
Turning to `OC(Cn1ccnc1)(c1ccc(F)cc1)c1ccc(F)cc1`, in the series with Mus musculus [1], the Inhibition was found to be 50%. Also, the logP in series [2] came to 2.95.
The matching figures for `Cc1ccc(C(O)(Cn2ccnc2)c2ccc(Br)cc2)cc1` (stereo unspecified): 18% and 3.55.
In the series with Mus musculus [1], `OC(Cn1ccnc1)(c1ccccc1)c1ccc(-c2ccncc2)cc1` (stereo unspecified) registered an Inhibition of 69%. Besides, the logP in series [2] amounted to 2.29.
In the case of `OC(Cn1ccnc1)(c1ccc(F)cc1)c1cccc(-c2ccccn2)c1` (stereo unspecified), the Inhibition in the series with Mus musculus [1] is recorded as 61%. This molecule also returned a logP in series [2] of 3.34.
In the same order, the values of `OC(Cn1ccnc1)(c1ccc(F)cc1)c1cccc(-c2cccnc2)c1` (stereo unspecified) are 64% and 3.22.
In the same order, the values of `OC(Cn1ccnc1)(c1ccc(-c2ccncc2)cc1)c1ccc(F)cc1F` (stereo unspecified) are 73% and 2.54.
The matching figures for `COC(C)(OC)c1ccc(C(O)(Cn2ccnc2)c2ccc(-c3ccncc3)cc2)cc1` (stereo unspecified): 61% and 3.45.
In the series on Mus musculus [1], `OC(Cn1ccnc1)(c1ccc(-c2ccccc2)cc1)c1ccc(-c2ccncc2)cc1` (stereo unspecified) displayed an Inhibition of 49%. Also, in series [2], the logP amounted to 3.86.
The matching figures for `OC(Cn1ccnc1)(c1ccc(F)cc1)c1ccc(Br)cc1` (stereo unspecified): 29% and 3.42.
As for `OC(Cn1ccnc1)(c1ccc(F)cc1)c1ccc(-c2ccccc2)cc1` (stereo unspecified), in the series on Mus musculus [1], the Inhibition is on record as 25%. Also, the lipophilicity (logP) in series [2] turned out to be 4.23.
As for `COC(=O)c1ccc(C(O)(Cn2ccnc2)c2ccc(-c3ccncc3)cc2)cc1` (stereo unspecified), the Inhibition in the series with Mus musculus [1] came out at 62%. Further, in series [2], the lipophilicity (logP) stood at 2.61.
With `OC(CCc1ncc[nH]1)(c1ccc(F)cc1)c1ccc(F)cc1`, the Inhibition in the series on Mus musculus [1] is recorded as 52%. The same molecule displayed a logP in series [2] of 3.13.
